Values after ≈ are worked out from the molar mass of the structure shown.
Assays:
Format in all cases: functional
Streptococcus pyogenes [1] = experiment: In vitro minimum inhibitory concentration against Streptococcus pyogenes C 203
Streptococcus pyogenes [2] = experiment: In vivo effective dose given perorally to mice infected with Streptococcus pyogenes C 203; settings: po
In short: (§1)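 Mice (five per treatment group, five groups) infected intraperitoneally with about 10⁵ cells of Strep. pyogenes C 203, about 100× the LD50. ED50 (mg/kg) was calculated from the percentage of mice surviving at each dose on day 7.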

Enterococcus faecalis = experiment: In vitro minimum inhibitory concentration against Streptococcus faecalis ATCC 7080
Streptococcus pyogenes [3] = experiment: Subcutaneously administration into mice infected with Streptococcus pyogenes C 203; settings: sc; in short: as §1
[4] = test system: Staphylococcus epidermidis; experiment: In vitro minimum inhibitory concentration against Staphylococcus epidermis ATCC 12228
Staphylococcus aureus = experiment: In vitro minimum inhibitory concentration against Staphylococcus aureus Tour
Streptococcus pneumoniae = experiment: In vitro minimum inhibitory concentration against Streptococcus pneumoniae UC41
[5] = test system: Staphylococcus haemolyticus; experiment: In vitro minimum inhibitory concentration against Staphylococcus hemolyticus 602 cell line; settings: strain 602

MIC (Streptococcus pyogenes [1]) [µg/mL]	MIC (Enterococcus faecalis) [µg/mL]	MIC [4] [µg/mL]	MIC (Staphylococcus aureus) [µg/mL]	MIC (Streptococcus pneumoniae) [µg/mL]	Compound	ED50 (Streptococcus pyogenes [2]) [mg/kg]	ED50 (Streptococcus pyogenes [3]) [mg/kg]	MIC [5] [µg/mL]
0.06 (≈ 0.0299 µM)	0.12 (≈ 0.0598 µM)	0.12 (≈ 0.0598 µM)	0.12 (≈ 0.0598 µM)	0.06 (≈ 0.0299 µM)	CC(=O)N[C@@H]1[C@H](O[C@@H]2c3ccc(c(Cl)c3)Oc3cc4cc(c3O[C@@H]3O[C@@H](CO)[C@@H](O)[C@H](O)[C@@H]3NC(=O)CCCCCCC(C)C)Oc3ccc(cc3Cl)C[C@H]3NC(=O)[C@H](N)c5ccc(O)c(c5)Oc5cc(O)cc(c5)[C@H](NC3=O)C(=O)N[C@H]4C(=O)N[C@H]3C(=O)N[C@@H]2C(=O)N[C@H](C(=O)NCCCN2CCOCC2)c2cc(O)cc(O[C@H]4O[C@H](CO)[C@@H](O)[C@@H](O)[C@@H]4O)c2-c2cc3ccc2O)O[C@@H](CO)[C@@H](O)[C@@H]1O	> 300	0.18	0.5 (≈ 0.249 µM)
0.06 (≈ 0.0305 µM)	0.12 (≈ 0.0609 µM)	0.12 (≈ 0.0609 µM)	0.12 (≈ 0.0609 µM)	0.06 (≈ 0.0305 µM)	CC(=O)N[C@@H]1[C@H](O[C@@H]2c3ccc(c(Cl)c3)Oc3cc4cc(c3O[C@@H]3O[C@@H](CO)[C@@H](O)[C@H](O)[C@@H]3NC(=O)CCCCCCC(C)C)Oc3ccc(cc3Cl)C[C@H]3NC(=O)[C@H](N)c5ccc(O)c(c5)Oc5cc(O)cc(c5)[C@H](NC3=O)C(=O)N[C@H]4C(=O)N[C@H]3C(=O)N[C@@H]2C(=O)N[C@H](C(=O)NCc2ccccn2)c2cc(O)cc(O[C@H]4O[C@H](CO)[C@@H](O)[C@@H](O)[C@@H]4O)c2-c2cc3ccc2O)O[C@@H](CO)[C@@H](O)[C@@H]1O	139	0.08	8 (≈ 4.06 µM)
0.06 (≈ 0.0308 µM)	0.12 (≈ 0.0615 µM)	0.06 (≈ 0.0308 µM)	0.12 (≈ 0.0615 µM)	0.12 (≈ 0.0615 µM)	CNCCN(C)C(=O)[C@H]1NC(=O)[C@H]2NC(=O)[C@H](NC(=O)[C@@H]3NC(=O)[C@H]4NC(=O)[C@@H](Cc5ccc(c(Cl)c5)Oc5cc3cc(c5O[C@@H]3O[C@@H](CO)[C@@H](O)[C@H](O)[C@@H]3NC(=O)CCCCCCC(C)C)Oc3ccc(cc3Cl)[C@H]2O[C@@H]2O[C@@H](CO)[C@@H](O)[C@H](O)[C@@H]2NC(C)=O)NC(=O)[C@H](N)c2ccc(O)c(c2)Oc2cc(O)cc4c2)c2ccc(O)c(c2)-c2c(O[C@H]3O[C@H](CO)[C@@H](O)[C@@H](O)[C@@H]3O)cc(O)cc21	72	0.1	1 (≈ 0.513 µM)
0.06 (≈ 0.0308 µM)	0.12 (≈ 0.0615 µM)	0.06 (≈ 0.0308 µM)	0.12 (≈ 0.0615 µM)	0.12 (≈ 0.0615 µM)	CC(=O)N[C@@H]1[C@H](O[C@@H]2c3ccc(c(Cl)c3)Oc3cc4cc(c3O[C@@H]3O[C@@H](CO)[C@@H](O)[C@H](O)[C@@H]3NC(=O)CCCCCCC(C)C)Oc3ccc(cc3Cl)C[C@H]3NC(=O)[C@H](N)c5ccc(O)c(c5)Oc5cc(O)cc(c5)[C@H](NC3=O)C(=O)N[C@H]4C(=O)N[C@H]3C(=O)N[C@@H]2C(=O)N[C@H](C(=O)NCCCCN)c2cc(O)cc(O[C@H]4O[C@H](CO)[C@@H](O)[C@@H](O)[C@@H]4O)c2-c2cc3ccc2O)O[C@@H](CO)[C@@H](O)[C@@H]1O	90	0.07	0.12 (≈ 0.0615 µM)
0.06 (≈ 0.0306 µM)	0.12 (≈ 0.0611 µM)	0.06 (≈ 0.0306 µM)	0.12 (≈ 0.0611 µM)	0.12 (≈ 0.0611 µM)	CCNCCCNC(=O)[C@H]1NC(=O)[C@H]2NC(=O)[C@H](NC(=O)[C@@H]3NC(=O)[C@H]4NC(=O)[C@@H](Cc5ccc(c(Cl)c5)Oc5cc3cc(c5O[C@@H]3O[C@@H](CO)[C@@H](O)[C@H](O)[C@@H]3NC(=O)CCCCCCC(C)C)Oc3ccc(cc3Cl)[C@H]2O[C@@H]2O[C@@H](CO)[C@@H](O)[C@H](O)[C@@H]2NC(C)=O)NC(=O)[C@H](N)c2ccc(O)c(c2)Oc2cc(O)cc4c2)c2ccc(O)c(c2)-c2c(O[C@H]3O[C@H](CO)[C@@H](O)[C@@H](O)[C@@H]3O)cc(O)cc21	112	0.1	0.12 (≈ 0.0611 µM)
0.06 (≈ 0.0308 µM)	0.12 (≈ 0.0615 µM)	0.06 (≈ 0.0308 µM)	0.12 (≈ 0.0615 µM)	0.06 (≈ 0.0308 µM)	CC(=O)N[C@@H]1[C@H](O[C@@H]2c3ccc(c(Cl)c3)Oc3cc4cc(c3O[C@@H]3O[C@@H](CO)[C@@H](O)[C@H](O)[C@@H]3NC(=O)CCCCCCC(C)C)Oc3ccc(cc3Cl)C[C@H]3NC(=O)[C@H](N)c5ccc(O)c(c5)Oc5cc(O)cc(c5)[C@H](NC3=O)C(=O)N[C@H]4C(=O)N[C@H]3C(=O)N[C@@H]2C(=O)N[C@H](C(=O)NCCN(C)C)c2cc(O)cc(O[C@H]4O[C@H](CO)[C@@H](O)[C@@H](O)[C@@H]4O)c2-c2cc3ccc2O)O[C@@H](CO)[C@@H](O)[C@@H]1O	140	0.09	0.12 (≈ 0.0615 µM)
0.06 (≈ 0.0301 µM)	0.12 (≈ 0.0602 µM)	0.12 (≈ 0.0602 µM)	0.12 (≈ 0.0602 µM)	0.06 (≈ 0.0301 µM)	CC(=O)N[C@@H]1[C@H](O[C@@H]2c3ccc(c(Cl)c3)Oc3cc4cc(c3O[C@@H]3O[C@@H](CO)[C@@H](O)[C@H](O)[C@@H]3NC(=O)CCCCCCC(C)C)Oc3ccc(cc3Cl)C[C@H]3NC(=O)[C@H](N)c5ccc(O)c(c5)Oc5cc(O)cc(c5)[C@H](NC3=O)C(=O)N[C@H]4C(=O)N[C@H]3C(=O)N[C@@H]2C(=O)N[C@H](C(=O)NCCCCCN(C)C)c2cc(O)cc(O[C@H]4O[C@H](CO)[C@@H](O)[C@@H](O)[C@@H]4O)c2-c2cc3ccc2O)O[C@@H](CO)[C@@H](O)[C@@H]1O	112	0.12	0.5 (≈ 0.251 µM)
0.06 (≈ 0.031 µM)	0.12 (≈ 0.062 µM)	0.12 (≈ 0.062 µM)	0.12 (≈ 0.062 µM)	0.12 (≈ 0.062 µM)	CNCCNC(=O)[C@H]1NC(=O)[C@H]2NC(=O)[C@H](NC(=O)[C@@H]3NC(=O)[C@H]4NC(=O)[C@@H](Cc5ccc(c(Cl)c5)Oc5cc3cc(c5O[C@@H]3O[C@@H](CO)[C@@H](O)[C@H](O)[C@@H]3NC(=O)CCCCCCC(C)C)Oc3ccc(cc3Cl)[C@H]2O[C@@H]2O[C@@H](CO)[C@@H](O)[C@H](O)[C@@H]2NC(C)=O)NC(=O)[C@H](N)c2ccc(O)c(c2)Oc2cc(O)cc4c2)c2ccc(O)c(c2)-c2c(O[C@H]3O[C@H](CO)[C@@H](O)[C@@H](O)[C@@H]3O)cc(O)cc21	173	0.08	0.12 (≈ 0.062 µM)
0.06 (≈ 0.0306 µM)	0.06 (≈ 0.0306 µM)	0.06 (≈ 0.0306 µM)	0.12 (≈ 0.0611 µM)	0.06 (≈ 0.0306 µM)	CC(=O)N[C@@H]1[C@H](O[C@@H]2c3ccc(c(Cl)c3)Oc3cc4cc(c3O[C@@H]3O[C@@H](CO)[C@@H](O)[C@H](O)[C@@H]3NC(=O)CCCCCCC(C)C)Oc3ccc(cc3Cl)C[C@H]3NC(=O)[C@H](N)c5ccc(O)c(c5)Oc5cc(O)cc(c5)[C@H](NC3=O)C(=O)N[C@H]4C(=O)N[C@H]3C(=O)N[C@@H]2C(=O)N[C@H](C(=O)N(C)CCN(C)C)c2cc(O)cc(O[C@H]4O[C@H](CO)[C@@H](O)[C@@H](O)[C@@H]4O)c2-c2cc3ccc2O)O[C@@H](CO)[C@@H](O)[C@@H]1O	90	0.15	0.25 (≈ 0.127 µM)
0.06 (≈ 0.0306 µM)	0.12 (≈ 0.0611 µM)	0.06 (≈ 0.0306 µM)	0.12 (≈ 0.0611 µM)	0.12 (≈ 0.0611 µM)	CNCCCN(C)C(=O)[C@H]1NC(=O)[C@H]2NC(=O)[C@H](NC(=O)[C@@H]3NC(=O)[C@H]4NC(=O)[C@@H](Cc5ccc(c(Cl)c5)Oc5cc3cc(c5O[C@@H]3O[C@@H](CO)[C@@H](O)[C@H](O)[C@@H]3NC(=O)CCCCCCC(C)C)Oc3ccc(cc3Cl)[C@H]2O[C@@H]2O[C@@H](CO)[C@@H](O)[C@H](O)[C@@H]2NC(C)=O)NC(=O)[C@H](N)c2ccc(O)c(c2)Oc2cc(O)cc4c2)c2ccc(O)c(c2)-c2c(O[C@H]3O[C@H](CO)[C@@H](O)[C@@H](O)[C@@H]3O)cc(O)cc21	> 300	0.13	0.25 (≈ 0.127 µM)
0.03 (≈ 0.0155 µM)	0.12 (≈ 0.062 µM)	0.06 (≈ 0.031 µM)	0.12 (≈ 0.062 µM)	0.12 (≈ 0.062 µM)	CC(=O)N[C@@H]1[C@H](O[C@@H]2c3ccc(c(Cl)c3)Oc3cc4cc(c3O[C@@H]3O[C@@H](CO)[C@@H](O)[C@H](O)[C@@H]3NC(=O)CCCCCCC(C)C)Oc3ccc(cc3Cl)C[C@H]3NC(=O)[C@H](N)c5ccc(O)c(c5)Oc5cc(O)cc(c5)[C@H](NC3=O)C(=O)N[C@H]4C(=O)N[C@H]3C(=O)N[C@@H]2C(=O)N[C@H](C(=O)NCCCN)c2cc(O)cc(O[C@H]4O[C@H](CO)[C@@H](O)[C@@H](O)[C@@H]4O)c2-c2cc3ccc2O)O[C@@H](CO)[C@@H](O)[C@@H]1O	89.6	0.08	0.12 (≈ 0.062 µM)
0.06 (≈ 0.0303 µM)	0.12 (≈ 0.0607 µM)	0.06 (≈ 0.0303 µM)	0.12 (≈ 0.0607 µM)	0.12 (≈ 0.0607 µM)	CC(=O)N[C@@H]1[C@H](O[C@@H]2c3ccc(c(Cl)c3)Oc3cc4cc(c3O[C@@H]3O[C@@H](CO)[C@@H](O)[C@H](O)[C@@H]3NC(=O)CCCCCCC(C)C)Oc3ccc(cc3Cl)C[C@H]3NC(=O)[C@H](N)c5ccc(O)c(c5)Oc5cc(O)cc(c5)[C@H](NC3=O)C(=O)N[C@H]4C(=O)N[C@H]3C(=O)N[C@@H]2C(=O)N[C@H](C(=O)NCCCCCCN)c2cc(O)cc(O[C@H]4O[C@H](CO)[C@@H](O)[C@@H](O)[C@@H]4O)c2-c2cc3ccc2O)O[C@@H](CO)[C@@H](O)[C@@H]1O	> 300	0.14	0.12 (≈ 0.0607 µM)
